Columns and labels:
Rattus norvegicus [1] = assay: Distribution of radioactivity in lungs of Fischer 344 female rat after 6 hr of intravenous administration; type: ADME, organism-based, Lung; conditions: in vivo
In short: (§1)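 Female Fischer 344 rats, 10-12 weeks old, 170-200 g, fed ad libitum. The 131I-labelled fatty acid was dissolved in absolute ethanol, added dropwise to stirred 6% bovine serum albumin at 40 °C (final ethanol 10%), filtered, and injected into a lateral tail vein under ether anaesthesia. Organs were excised, rinsed, blotted and weighed, then counted by Ge(Li) analyzer as percent injected dose/g.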

Rattus norvegicus [2] = assay: Distribution of radioactivity in Thyroid of Fischer 344 female rat after 7 days of intravenous administration; type: ADME, organism-based; conditions: in vivo, 168 h
In short: (§2)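 Female Fischer 344 rats (10-12 weeks, 170-200 g) with food and water ad libitum. The 131I-labelled fatty acid was taken up in ethanol, added dropwise to stirred 6% BSA at 40 °C (final ethanol 10%), filtered, and injected into a lateral tail vein under ether. Rats were CO2-anaesthetised and killed; organs were excised, rinsed, blotted, weighed and Ge(Li)-counted. Results are mean (range) % injected dose/g.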

Rattus norvegicus [3] = assay: Distribution of radioactivity in heart of Fischer 344 female rat after 10 min of intravenous administration; type: ADME, organism-based; conditions: in vivo; in short: as §2
Rattus norvegicus [4] = assay: Distribution of radioactivity in brain of Fischer 344 female rat after 24 hr of intravenous administration; type: ADME, organism-based; conditions: in vivo; in short: as §2
Rattus norvegicus [5] = assay: Distribution of radioactivity in lungs of Fischer 344 female rat after 2 hr of intravenous administration; type: ADME, organism-based, Lung; conditions: in vivo; in short: as §1
Rattus norvegicus [6] = assay: Distribution of radioactivity in liver of Fischer 344 female rat after 7 of days intravenous administration; type: ADME, organism-based; conditions: in vivo; in short: as §1
Rattus norvegicus [7] = assay: Distribution of radioactivity in lungs of Fischer 344 female rat after 24 hr of intravenous administration; type: ADME, organism-based, Lung; conditions: in vivo; in short: as §1
Rattus norvegicus [8] = assay: Distribution of radioactivity in heart of Fischer 344 female rat after 60 min of intravenous administration; type: ADME, organism-based; conditions: in vivo, 1 h
Rattus norvegicus [9] = assay: Distribution of radioactivity in brain of Fischer 344 female rat after 4 days of intravenous administration; type: ADME, organism-based; conditions: in vivo, 96 h; in short: as §2
Rattus norvegicus [10] = assay: Distribution of radioactivity in brain of Fischer 344 female rat after 30 min of intravenous administration; type: ADME, organism-based; conditions: in vivo, 0.5 h; in short: as §2
Rattus norvegicus [11] = assay: Distribution of radioactivity in blood of Fischer 344 female rat after 7 days of intravenous administration; type: ADME, organism-based; conditions: in vivo, 168 h; in short: as §2
Rattus norvegicus [12] = assay: Distribution of radioactivity in brain of Fischer 344 female rat after 6 hr of intravenous administration; type: ADME, organism-based; conditions: in vivo; in short: as §2
Rattus norvegicus [13] = assay: Distribution of radioactivity in kidneys of Fischer 344 female rat after 4 days of intravenous administration; type: ADME, organism-based, Kidney; conditions: in vivo, 96 h; in short: as §2
Rattus norvegicus [14] = assay: Distribution of radioactivity in Thyroid of Fischer 344 female rat after 4 days of intravenous administration; type: ADME, organism-based; conditions: in vivo, 96 h; in short: as §2
Rattus norvegicus [15] = assay: Distribution of radioactivity in kidneys of Fischer 344 female rat after 2 hr of intravenous administration; type: ADME, organism-based, Kidney; conditions: in vivo; in short: as §2
Rattus norvegicus [16] = assay: Distribution of radioactivity in lungs of Fischer 344 female rat after 7 days of intravenous administration; type: ADME, organism-based, Lung; conditions: in vivo, 168 h; in short: as §1
Rattus norvegicus [17] = assay: Distribution of radioactivity in Thyroid of Fischer 344 female rat after 10 min of intravenous administration; type: ADME, organism-based; conditions: in vivo; in short: as §2
Rattus norvegicus [18] = assay: Distribution of radioactivity in brain of Fischer 344 female rat after 60 min of intravenous administration; type: ADME, organism-based; conditions: in vivo, 1 h; in short: as §2
Rattus norvegicus [19] = assay: Distribution of radioactivity in lungs of Fischer 344 female rat after 30 min of intravenous administration; type: ADME, organism-based, Lung; conditions: in vivo, 0.5 h
In short: (§3)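 Female Fischer 344 rats, 10-12 weeks, 170-200 g, fed ad libitum. The labelled fatty acid was given in 6% bovine serum albumin via a lateral tail vein under ether anaesthesia. Rats were killed by CO2 anaesthesia and cervical fracture; organs were excised, rinsed, blotted, weighed and counted by Ge(Li) analyzer. Results are mean percent injected dose/g with range.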

Rattus norvegicus [20] = assay: Distribution of radioactivity in heart of Fischer 344 female rat after 4 day of intravenous administration; type: ADME, organism-based; conditions: in vivo, 96 h; in short: as §2
Rattus norvegicus [21] = assay: Distribution of radioactivity in blood of Fischer 344 female rat after 10 min of intravenous administration; type: ADME, organism-based; conditions: in vivo; in short: as §2
Rattus norvegicus [22] = assay: Distribution of radioactivity in brain of Fischer 344 female rat after 10 min of intravenous administration; type: ADME, organism-based; conditions: in vivo; in short: as §2
Rattus norvegicus [23] = assay: Distribution of radioactivity in kidneys of Fischer 344 female rat after 7 days of intravenous administration; type: ADME, organism-based, Kidney; conditions: in vivo, 168 h; in short: as §2
Rattus norvegicus [24] = assay: Distribution of radioactivity in Thyroid of Fischer 344 female rat after 2 hr of intravenous administration; type: ADME, organism-based; conditions: in vivo; in short: as §2
Rattus norvegicus [25] = assay: Distribution of radioactivity in brain of Fischer 344 female rat after 7 days of intravenous administration; type: ADME, organism-based; conditions: in vivo, 168 h; in short: as §2
Rattus norvegicus [26] = assay: Distribution of radioactivity in heart of Fischer 344 female rat after 7 days of intravenous administration; type: ADME, organism-based; conditions: in vivo, 168 h; in short: as §2
Rattus norvegicus [27] = assay: Distribution of radioactivity in kidneys of Fischer 344 female rat after 30 min of intravenous administration; type: ADME, organism-based, Kidney; conditions: in vivo, 0.5 h
Rattus norvegicus [28] = assay: Distribution of radioactivity in liver of Fischer 344 female rat after 30 min of intravenous administration; type: ADME, organism-based; conditions: in vivo, 0.5 h; in short: as §3
Rattus norvegicus [29] = assay: Distribution of radioactivity in heart of Fischer 344 female rat after 24 hr of intravenous administration; type: ADME, organism-based; conditions: in vivo; in short: as §2
Rattus norvegicus [30] = assay: Distribution of radioactivity in lungs of Fischer 344 female rat after 4 days of intravenous administration; type: ADME, organism-based, Lung; conditions: in vivo, 96 h; in short: as §1
Rattus norvegicus [31] = assay: Distribution of radioactivity in heart of Fischer 344 female rat after 6 hr of intravenous administration; type: ADME, organism-based; conditions: in vivo; in short: as §2

## O=C(O)CCCCCCCC[Te]CCCCCCCC[131I]
Rattus norvegicus [1]
  Distribution of radioactivity: 0.48 dose g-1
Rattus norvegicus [2]
  Distribution of radioactivity: 203 dose g-1
Rattus norvegicus [3]
  Distribution of radioactivity: 2.01 dose g-1
Rattus norvegicus [4]
  Distribution of radioactivity: 0.03 dose g-1
Rattus norvegicus [5]
  Distribution of radioactivity: 0.68 dose g-1
Rattus norvegicus [6]
  Distribution of radioactivity: 0.014 dose g-1
Rattus norvegicus [7]
  Distribution of radioactivity: 0.18 dose g-1
Rattus norvegicus [8]
  Distribution of radioactivity: 1.86 dose g-1
Rattus norvegicus [9]
  Distribution of radioactivity: < 0.007 dose g-1
Rattus norvegicus [10]
  Distribution of radioactivity: 0.06 dose g-1
Rattus norvegicus [11]
  Distribution of radioactivity: 0.009 dose g-1
Rattus norvegicus [12]
  Distribution of radioactivity: 0.03 dose g-1
Rattus norvegicus [13]
  Distribution of radioactivity: 0.03 dose g-1
Rattus norvegicus [14]
  Distribution of radioactivity: 226 dose g-1
Rattus norvegicus [15]
  Distribution of radioactivity: 0.54 dose g-1
Rattus norvegicus [16]
  Distribution of radioactivity: 0.031 dose g-1
Rattus norvegicus [17]
  Distribution of radioactivity: 12.1 dose g-1
Rattus norvegicus [18]
  Distribution of radioactivity: 0.05 dose g-1
Rattus norvegicus [19]
  Distribution of radioactivity: 0.85 dose g-1
Rattus norvegicus [20]
  Distribution of radioactivity: 0.04 dose g-1
Rattus norvegicus [21]
  Distribution of radioactivity: 0.88 dose g-1
Rattus norvegicus [22]
  Distribution of radioactivity: 0.11 dose g-1
Rattus norvegicus [23]
  Distribution of radioactivity: 0.016 dose g-1
Rattus norvegicus [24]
  Distribution of radioactivity: 166 dose g-1
Rattus norvegicus [25]
  Distribution of radioactivity: < 0.002 dose g-1
Rattus norvegicus [26]
  Distribution of radioactivity: 0.016 dose g-1
Rattus norvegicus [27]
  Distribution of radioactivity: 0.8 dose g-1
Rattus norvegicus [28]
  Distribution of radioactivity: 1.75 dose g-1
Rattus norvegicus [29]
  Distribution of radioactivity: 0.11 dose g-1
Rattus norvegicus [30]
  Distribution of radioactivity: 0.06 dose g-1
Rattus norvegicus [31]
  Distribution of radioactivity: 0.57 dose g-1

Reference: ChEMBL document CHEMBL1122064, “Synthesis and biological evaluation of 17-[131I]iodo-9-telluraheptadecanoic acid, a potential imaging agent” (J Med Chem, 1982)
